Bioassay records as filed in PubChem.
A selection: hits, their analogues and other compounds. The true share with any hit is near 2.9%.
HIV Env fusion = blocks HIV Env-driven cell-cell fusion; HeLa-JRFL Env/CEM21 cell fusion, luciferase; inhibition, % at 12.3 µM; hit rate 1.1% among 360,000;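 active = mean replicate inhibition score of at least 50 and every replicate individually at or above 50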;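 note: 0% = plate neutral controls and 100% = maraviroc near 300 nM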
dFosB activator = enhances mouse delta FosB homodimer DNA binding. hit rate 0.99% among 340,000. purified delta FosB, TAMRA-CDK5 oligo fluorescence polarization; percent of positive-control signal above neutral wells. P13346. AID 493131. activation, % at 25 µM;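 active = mean activation above about 17%, with every replicate also reaching it, limit read from the data, passing the limit was not always enough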
Target sequence (P13346 whole entry, looked up): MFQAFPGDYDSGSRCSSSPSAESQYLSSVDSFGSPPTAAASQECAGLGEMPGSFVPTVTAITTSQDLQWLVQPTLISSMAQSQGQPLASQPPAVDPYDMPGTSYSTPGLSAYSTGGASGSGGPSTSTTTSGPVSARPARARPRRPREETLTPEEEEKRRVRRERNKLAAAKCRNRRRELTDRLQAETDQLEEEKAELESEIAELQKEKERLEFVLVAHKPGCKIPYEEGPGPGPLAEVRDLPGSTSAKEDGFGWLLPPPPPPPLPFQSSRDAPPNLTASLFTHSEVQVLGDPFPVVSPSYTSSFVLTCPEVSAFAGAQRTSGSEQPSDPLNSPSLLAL
PAX8 inh HTS = inhibitors of PAX8 transcriptional activity in RMG-I cells. RMG-I TPO-luciferase reporter, SteadyGlo, 24 h. inhibition, % at 12.6 µM. hit rate 1.2% among 360,000. AID 652154;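 active = mean replicate inhibition at least 60% with every replicate also reaching 60%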;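 note: luciferase light reporting Pax8 driven TPO promoter activity; plate controls were median of neutral control wells for no effect and mitoxantrone controls for full effect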
CDK5 p35 inh = blocks human CDK5/p35 kinase activity; hit rate 0.01% among 330,000; inhibition, % at 10 µM; Q00535+Q15078; Recombinant CDK5/p35, ADP-Glo luminescence, 60 min;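 active = highest replicate inhibition of at least 50% and at least 75% of replicates reaching 50%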;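 note: plate controls were DMSO neutral control for no effect and GW8510 at 10 µM for full effect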
Cneo AK release = causes C. neoformans cell lysis. lysis activity, % at 15 µM. adenylate kinase release luminescence, 4 h; normalised: neutral wells 0, clomiphene wells 100. hit rate 0.2% among 360,000;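 active = mean lysis activity across replicates of at least 80%, whatever share of replicates individually reach that level; inactive = mean lysis activity below 80%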
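Assay system: C. neoformans cells. Amount: yeast cell density of 5 × 10^6 cells/mL. Technique: AK luminescence. Buffer or medium: YPD. Times: static 4 h at 37 °C with compound, 1 h detection. Dosing: single-point compound dose. Read-out: lysis from increased AK signal.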
GSIS activator = GLuc luminescence reporter in INS-1E cells, primary screen for activators of glucose-dependent secretion of insulin; INS-1E GLuc reporter insulin secretion, 2-3 h; activation, % at 16.6 µM; hit rate 0.61% among 370,000;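 active = lowest replicate activation of at least 40%, so every replicate reaches that level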;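 note: 0% = median of neutral control wells and 100% = median of IBMX positive control wells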
An asterisk follows results filed as active; · = no result shown; [ ] = remark or other dose.

SMILES	HIV Env fusion	dFosB activator	PAX8 inh HTS	CDK5 p35 inh	Cneo AK release	GSIS activator
O=C(C[C@@H]1C[C@H]2c3cc(NS(=O)(=O)c4ccc(F)cc4)ccc3O[C@H]2[C@@H](CO)O1)NC1CCCCC1	-1[16.7 µM]	·	6	·	-3	-11
Cc1ccccc1Cn1cnc2c(cnn2C(C)(C)C)c1=O	·	0	·	-1	-5	1
CCOC(=O)c1c2c(n(C)c1C)C(=O)C(=O)c1ccc(Br)cc1-2	-18	6	·	-1	-4	·
C[C@@H]1CN([C@@H](C)CO)C(=O)c2cccc(NC(=O)c3nc4ccccc4s3)c2O[C@H]1CN(C)S(=O)(=O)c1cn(C)cn1	·	·	·	·	-2	-7
CN(C)S(=O)(=O)c1ccc(Cl)c(NC(=O)CSc2nc3c(cc2C#N)C(=O)CC(C)(C)C3)c1	7	-5	30	0	4	-1
CC(C)(C)n1nnnc1C(c1cccs1)N1CCCC2(CCCCC2)C1 (stereo not given)	·	-6	·	5	0	-6
COc1cccc(-c2cnc3c(c2)C(=O)N([C@@H](C)CO)C[C@H](C)[C@@H](CN(C)C(=O)CC2CC2)O3)c1	3[16.7 µM]	·	·	·	-4	2
CCC(C)(CC(=O)Nc1nccs1)c1ccccc1 (stereo not given)	17	-4	-10	0	-1	41*
COCC(=O)Nc1ccc2c(c1)C(=O)N(C)[C@H]1CC[C@H](CC(=O)NC3CCCC3)O[C@H]1CO2	57*[16.7 µM]	·	1	·	-4	15
Nc1nc(NCCCN2CCOCC2)nc(Nc2cccc(F)c2)c1[N+](=O)[O-]	-61	26*	20	0	·	·
O=C(N/N=C/c1cc(Cl)ccc1O)c1ccncc1	-18	-15	66*	3	2	8
Oc1c(I)cc(I)c2cccnc12	37	0	100*	2	-3	3
C[C@@H]1CCCCO[C@@H](CN(C)S(=O)(=O)c2ccc(Cl)cc2)[C@H](C)CN([C@H](C)CO)C(=O)c2cc(NC(=O)C3CCCCC3)ccc2O1	31[16.7 µM]	·	43	·	-2	-4
CC1Cc2ccccc2N1C(=O)CSc1nc2c(c(=O)n(C)c(=O)n2C)n1Cc1ccccc1 (stereo not given)	56*	2	·	-1	-5	·
C=C(C(=O)c1ccccc1)C(CC(=O)c1ccccc1)c1ccccc1 (stereo not given)	·	-2	102*	1	·	15
C[C@@H]1CN([C@@H](C)CO)C(=O)c2cc(-c3ccncc3)cnc2O[C@@H]1CN(C)C(=O)Cc1cccnc1	-8[16.7 µM]	·	5	·	-1	12
COc1ccc(NC(=O)Nc2ccc3c(c2)C(=O)N([C@H](C)CO)C[C@H](C)[C@@H](CN(C)C(=O)CCCN(C)C)OCCCC[C@@H](C)O3)cc1	4[16.7 µM]	·	·	·	2	18
C[C@H](NC(=O)c1ncn2c1C(=O)NC[C@@H]2C)c1ccccc1	·	·	-13	·	0	29
Cc1ccc(NC(=S)N(CCCN2CCOCC2)Cc2ccccn2)cc1	·	-3	110*	-1	-2	·
Cc1ccc(S(=O)(=O)Nc2ccc3c(c2)C(=O)N([C@@H](C)CO)C[C@@H](C)[C@H](CN(C)C(=O)Nc2c(C)noc2C)OCCCC[C@H](C)O3)cc1	3[16.7 µM]	·	-3	·	-1	6
O=C([C@H]1[C@H](CO)[C@H]2Cn3c(cccc3=O)[C@@H]1N2C(=O)CC1CC1)N1CCc2ccccc2C1	·	·	·	·	·	5
COCC(=O)Nc1ccc2c(c1)OC[C@H](C)N(CCC(F)(F)F)C[C@@H](C)[C@@H](OC)CN(C)C2=O	-4[16.7 µM]	·	6	·	-56	-2
O=C(Nc1ccc(NC(=O)c2ccco2)cc1)c1ccc2c(c1)OCO2	·	-6	·	-1	3	7
O=C(C1CC1)N1CC2(C1)[C@@H](c1ccccc1)[C@@H](CO)N2Cc1cncnc1	·	·	3	·	·	14
O=C1/C(=C/c2ccccc2F)SC(=S)N1CC(=O)N1CCCCC1c1cccnc1 (stereo not given)	9	-18	100*	1	0	6
SMILES	HIV Env fusion	dFosB activator	PAX8 inh HTS	CDK5 p35 inh	Cneo AK release	GSIS activator
C[C@@H]1CN([C@@H](C)CO)C(=O)c2cc(NS(=O)(=O)c3cn(C)cn3)ccc2O[C@@H](C)CCCCO[C@H]1CN(C)C	17[16.7 µM]	·	-17	·	98*	·
O=C(O)/C=C/C(=O)NCc1ccccc1	·	4	82*	1	0	2
COc1ccc(-c2nn(C)c(=O)c3ccccc23)cc1NC(=O)Cn1nc(C)c2ccccc2c1=O	76*	11	·	-1	0	15
Cc1noc(C)c1NC(=O)N(C)C[C@H]1OCc2cnnn2CCCC(=O)N([C@@H](C)CO)C[C@@H]1C	·	·	-6	·	-1	-1
CCOCCCn1c(SCc2ccccc2)nnc1-c1ccncc1	18	-5	-1	-2	0	78*
Cc1ccc(S(=O)(=O)N(C)C[C@H]2Oc3ccc(NS(=O)(=O)c4ccc(F)cc4)cc3CC(=O)N([C@H](C)CO)C[C@H]2C)cc1	-6[16.7 µM]	·	104*	·	0	6
CC(=O)N1CCCCN2[C@H](C1)[C@H](c1ccc(-c3cccc(C)c3)cc1)[C@@H]2CO	·	·	74*	·	1	-1
CCN(CC(=O)Nc1c(F)cccc1F)C(=O)c1cc(S(=O)(=O)N(CC)CC)ccc1N1CCCCC1	-18	-10	88*	3	-8	-54
C[C@H](O)C#Cc1cnc2c(c1)C(=O)N([C@@H](C)CO)C[C@@H](C)[C@@H](CN(C)C(=O)Cc1ccncc1)O2	-16[16.7 µM]	·	-20	·	115*	-4
Cn1cnc(CCNC(=O)C[C@@H]2CC[C@H]3[C@@H](COC[C@@H](O)CN3C(=O)C3CCCC3)O2)c1	-15[16.7 µM]	·	-5	·	-3	0
COCC(=O)N1C[C@@H]2[C@H](c3ccccc31)[C@@H](CO)N2Cc1ccccc1	·	·	-1	·	-1	12
COc1ccc(N2C(=O)N3[C@H](c4ccc(Cl)cc4)[C@@H]4C(=O)N(C5CCCCC5)C(=O)[C@@H]4[C@]3(C)C2=O)cc1	85*	0	1	0	0	-5
CCCC#Cc1ccc([C@H]2[C@H]3CN(S(=O)(=O)c4ccccc4F)CCCCN3[C@H]2CO)cc1	·	·	18	·	2	-1
COc1cccc(/C=N/Nc2ncnc3scc(-c4ccccc4)c23)c1O	41	-1	76*	2	·	-13
CC(C)(C)CC(C)(C)N=C1Nc2cc(Cl)c(Cl)cc2NC12C[C@H]1CCC(=O)N3CC[C@@H](C2)[C@@H]13 (stereo not given in full)	58*	-2	42	1	0	·
CCc1nc2c(OCc3ccc(C(F)(F)F)cc3)cccn2c1N(C=O)Cc1ccc(OC)cc1	56*	·	-4	·	2	-24
N#C[C@H]1[C@H](c2ccccc2)[C@H](CO)N1C(=O)Nc1cccc(F)c1	·	·	0	·	-2	-7
CO[C@@H]1CN(C)C(=O)c2ccc(NS(=O)(=O)c3ccccc3Cl)cc2OC[C@H](C)NC[C@@H]1C	15[16.7 µM]	·	·	·	-5	1
O=C(O)C1Cc2c([nH]c3ccccc23)C(c2ccc3c(c2)OCO3)N1 (stereo not given)	·	0	·	0	0	46*
